In data set [1] the target is Voltage-gated inwardly rectifying potassium channel KCNH2 (Homo sapiens, UniProt Q12809). Kind of data set: Inhibition of human ERG expressed in CHO cells at 10 nM to 10 uM at holding potential of -80 mV measured after 5 mins by QPatch automated patch clamp electrophysiology method. For orientation: Patch clamp records ionic current or voltage across a cell membrane.

Data set [2] in a line: Apparent permeability from apical to basolateral side in MDCK-MDR1 cells monolayer at 5 uM after 60 mins by LC-MS/MS analysis. As to conditions: dog.
The target of data set [3] is T1, Sodium- and chloride-dependent glycine transporter 2 (Homo sapiens, UniProt Q9Y345).
T1 sequence (Q9Y345 whole entry): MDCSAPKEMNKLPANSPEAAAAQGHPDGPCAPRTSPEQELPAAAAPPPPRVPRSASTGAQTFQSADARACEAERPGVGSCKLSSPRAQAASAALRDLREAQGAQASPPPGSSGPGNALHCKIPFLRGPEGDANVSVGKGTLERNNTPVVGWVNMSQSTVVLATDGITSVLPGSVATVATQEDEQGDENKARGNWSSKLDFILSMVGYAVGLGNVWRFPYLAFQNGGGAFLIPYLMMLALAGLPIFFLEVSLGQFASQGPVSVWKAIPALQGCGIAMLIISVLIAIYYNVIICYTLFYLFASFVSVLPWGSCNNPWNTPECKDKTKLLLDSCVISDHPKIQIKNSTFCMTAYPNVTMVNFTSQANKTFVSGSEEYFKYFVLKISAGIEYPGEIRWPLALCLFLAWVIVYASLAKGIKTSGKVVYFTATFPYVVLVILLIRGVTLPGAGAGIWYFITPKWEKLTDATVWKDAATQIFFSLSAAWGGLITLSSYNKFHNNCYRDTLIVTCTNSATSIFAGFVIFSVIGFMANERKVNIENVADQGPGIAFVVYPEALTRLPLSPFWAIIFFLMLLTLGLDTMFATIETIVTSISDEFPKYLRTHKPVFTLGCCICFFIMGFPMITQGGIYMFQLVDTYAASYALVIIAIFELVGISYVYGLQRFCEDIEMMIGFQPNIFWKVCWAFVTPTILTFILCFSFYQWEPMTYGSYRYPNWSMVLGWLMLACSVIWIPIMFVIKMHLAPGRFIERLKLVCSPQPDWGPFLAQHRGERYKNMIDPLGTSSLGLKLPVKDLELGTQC
The data set can be described thus: Inhibition of recombinant human GlyT2 expressed in HEK293 cells assessed as reduction in [14C]glycine uptake after 2 hrs by microbeta scintillation counting method. Format: cell-based.

A short description of data set [4]: Plasma concentration in Sprague-Dawley rat at 10 mg/kg, po after 90 mins by LC-MS/MS analysis. Format: ADME, organism-based. A digest of the protocol:
(§1)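 Male SD rats (n=5) given a single oral dose of 10 mg/kg in NMP/PEG400/water (10:50:40). Plasma, total brain and CSF compound concentrations measured 90 min after dosing.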

Data set [5] is described as follows: Drug uptake in Sprague-Dawley rat brain at 10 mg/kg, po after 90 mins by LC-MS/MS analysis. Type of data set: ADME, organism-based. The conditions noted are these: read-out: Drug uptake. The method in brief:
as §1

Data set [6] is described as follows: Drug uptake in Sprague-Dawley rat CSF at 10 mg/kg, po after 90 mins by LC-MS/MS analysis. The conditions noted are these: read-out: Drug uptake. Type of data set: ADME, organism-based, Cerebrospinal fluid. The method in brief:
as §1

Data set [7] in a line: Unbound fraction in rat plasma at 1 uM by LC-MS/MS based equilibrium dialysis. Type of data set: ADME, cell-free. The method in brief:
(§2)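 Rat plasma or brain homogenate (1:6 in 0.1 M PBS pH 7.2) spiked to 1.0 µM, in triplicate. Rapid equilibrium dialysis (MWCO 8000) against PBS, shaken at 37 °C for 6 h. Matrix-matched samples quantified by LC-MS/MS. fu = receiver/donor concentration; brain value corrected for homogenate dilution.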

Data set [8] can be described thus: Unbound fraction in rat brain homogenate at 1 uM by LC-MS/MS based equilibrium dialysis. Format: ADME, tissue-based. The method in brief:
as §2
A general note: Equilibrium dialysis compares concentrations on both sides of a semipermeable membrane.

Data set [9] in a line: Free drug level in rat brain homogenate at 1 uM by LC-MS/MS based equilibrium dialysis. Type of data set: ADME, tissue-based.
Data set [10] can be described thus: Ratio of free drug level in rat brain homogenate at 1 uM to IC50 for inhibition of GlyT1 in primary rat cortical neurons. Type of data set: tissue-based.
Data set [11] has as its system Rattus norvegicus. The data set can be described thus: In vivo inhibition of GlyT1 in Sprague-Dawley rat assessed as CSF glycine levels at 10 mg/kg, po administered as single dose measured after 90 mins by LC-MS/MS analysis relative to control. Format: functional. The method in brief:
(§3)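 Male Sprague-Dawley rats (300−400 g, n = 5), fed ad libitum, dosed orally at 10 mg/kg (10 mL/kg) in NMP/PEG400/water (10:50:40), with a vehicle group (n = 5) in each study. CSF (~100 µL) taken under anaesthesia at 90 min. Glycine derivatised with Marfey's reagent, 13C2-15N-glycine internal standard, LC-MS/MS in negative ion mode. Expressed as % of vehicle; 1-way ANOVA.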

In data set [12] the test system is Rattus norvegicus. The data set can be described thus: In vivo inhibition of GlyT1 in Sprague-Dawley rat assessed as increase in CSF glycine levels at 10 mg/kg, po administered as single dose measured after 90 mins by LC-MS/MS analysis relative to control. Format: functional. Also noted: scale not given: the % may be the effect or the level left. The method in brief:
as §3

Consider two compounds from ChEMBL document CHEMBL4190397, “Design and Synthesis of Novel and Selective Glycine Transporter-1 (GlyT1) Inhibitors with Memory Enhancing Properties” (J Med Chem, 2018).

Structures are written as SMILES.

As usually defined, the IC50 is the concentration needed to halve the response being measured. As usually defined, the Papp A→B is the apparent permeability from the apical to the basolateral side of a cell layer. What is called fraction unbound is free concentration divided by total concentration.

Chain of Voltage-gated inwardly rectifying potassium channel KCNH2 (Q12809 whole entry): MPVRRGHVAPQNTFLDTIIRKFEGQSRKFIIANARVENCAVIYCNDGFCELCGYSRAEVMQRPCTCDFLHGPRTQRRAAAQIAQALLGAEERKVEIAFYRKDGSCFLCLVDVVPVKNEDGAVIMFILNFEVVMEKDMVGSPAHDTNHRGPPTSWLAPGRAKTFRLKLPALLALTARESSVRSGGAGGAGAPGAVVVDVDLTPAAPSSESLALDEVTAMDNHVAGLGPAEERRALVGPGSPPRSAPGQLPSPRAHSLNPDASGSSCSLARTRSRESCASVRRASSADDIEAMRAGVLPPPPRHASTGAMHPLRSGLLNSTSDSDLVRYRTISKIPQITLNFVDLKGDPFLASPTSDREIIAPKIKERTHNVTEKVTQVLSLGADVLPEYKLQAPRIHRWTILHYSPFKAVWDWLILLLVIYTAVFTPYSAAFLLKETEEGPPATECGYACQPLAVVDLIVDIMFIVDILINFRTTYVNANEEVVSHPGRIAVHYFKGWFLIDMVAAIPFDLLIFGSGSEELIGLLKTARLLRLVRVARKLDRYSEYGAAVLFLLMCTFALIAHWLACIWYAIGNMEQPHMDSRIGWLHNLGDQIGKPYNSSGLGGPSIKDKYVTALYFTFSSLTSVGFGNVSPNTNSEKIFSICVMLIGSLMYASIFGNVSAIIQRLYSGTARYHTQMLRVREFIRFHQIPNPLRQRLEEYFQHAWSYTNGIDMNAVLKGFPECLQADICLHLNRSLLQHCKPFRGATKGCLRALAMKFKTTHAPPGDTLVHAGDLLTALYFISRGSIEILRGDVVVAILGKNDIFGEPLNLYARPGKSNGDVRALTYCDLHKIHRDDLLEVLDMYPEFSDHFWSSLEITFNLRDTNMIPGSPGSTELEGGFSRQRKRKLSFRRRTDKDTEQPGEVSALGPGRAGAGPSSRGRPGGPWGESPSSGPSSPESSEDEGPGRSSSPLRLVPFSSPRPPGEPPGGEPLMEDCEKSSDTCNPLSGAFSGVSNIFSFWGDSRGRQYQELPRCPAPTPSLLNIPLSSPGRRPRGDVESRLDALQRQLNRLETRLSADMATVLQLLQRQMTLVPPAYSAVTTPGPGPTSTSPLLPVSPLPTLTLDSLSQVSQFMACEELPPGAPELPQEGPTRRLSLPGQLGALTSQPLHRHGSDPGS

As to `C[C@H](Oc1ccc(C#N)cc1C(=O)N1Cc2cn(-c3ccccc3F)nc2C1)C(F)(F)F`, the half-inhibitory concentration (IC50) in data set [1] and in data set [3] was more than 10 µM each time. Also, in [2], the Papp A→B at 1 h, 5 µM is 57.4 ×10⁻⁶ cm/s.
Turning to `CS(=O)(=O)c1ccc(OCC2CC2)c(C(=O)N2Cc3cn(-c4ccccc4F)nc3C2)c1`, the IC50 in data set [1] is 9.9 µM; in [3], more than 10 µM. For the same compound, the Papp A→B at 1 h, 5 µM in data set [2] came out at 24.6 ×10⁻⁶ cm/s. Also, the concentration at […] in data set [4] was 2140 nM; in data set [5], 605 nM; in data set [6] it was 26 nM. Further, the results for the free fraction (fraction unbound) at 1 µM in data set [7] and in data set [8] were 0.047 and 0.017, respectively. The “Drug uptake(free)” value in data set [9] turned out to be 10.3 nM. In data set [10], the Ratio stood at 0.37. The Activity in the data set on Rattus norvegicus [11] worked out at 7.6 µM; in the data set with Rattus norvegicus [12], 110%.
